{"source": "ChEMBL document CHEMBL3593165", "about": "“Enzymatic synthesis of bile acid derivatives and biological evaluation against Trypanosoma cruzi” (Bioorg Med Chem, 2015)", "note": "Activity calls are given as the source filed them. The rule behind the calls is not given here.", "data": [{"test_system": "Trypanosoma cruzi", "experiment": "Antiparasitic activity against Trypanosoma cruzi strain CL Brener epimastigotes after 12 days by ELISA reader", "format": "functional", "conditions": "288 h", "in_short": "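CL Brener epimastigotes grown at 28 °C in LIT medium with 10% heat-inactivated FBS, hemin, streptomycin and penicillin. Seeded at final 5 × 10^6 cells/mL and exposed to compounds across 0.14–300 µM for 12 days at 28 °C. DMSO vehicle, final ≤0.5% (v/v). Growth read daily at 600 nm. IC50 taken from dose-response curves from three independent assays.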", "units": {"IC50": "µM"}, "values": [{"smiles": "C[C@H](CCC(=O)O)[C@H]1CC[C@H]2[C@@H]3[C@H](O)C[C@@H]4C[C@H](O)CC[C@]4(C)[C@H]3CC[C@]12C", "note": "[CHENODIOL]", "IC50": 236}, {"smiles": "CCOC(=O)CC[C@@H](C)[C@H]1CC[C@H]2[C@@H]3[C@H](OC(C)=O)C[C@@H]4C[C@H](O)CC[C@]4(C)[C@H]3CC[C@]12C", "IC50": 295}, {"smiles": "CCOC(=O)CC[C@@H](C)[C@H]1CC[C@H]2[C@@H]3CC[C@@H]4C[C@H](O)CC[C@]4(C)[C@H]3CC[C@]12C", "IC50": 266}, {"smiles": "CC(=O)O[C@@H]1CC[C@@]2(C)[C@@H](C1)C[C@@H](OC(C)=O)[C@@H]1[C@@H]2CC[C@]2(C)[C@@H]([C@H](C)CCC(=O)O)CC[C@@H]12", "IC50": 22.8}, {"smiles": "CCOC(=O)CC[C@@H](C)[C@H]1CC[C@H]2[C@@H]3[C@H](O)C[C@@H]4C[C@H](OC(C)=O)CC[C@]4(C)[C@H]3CC[C@]12C", "IC50": 8.6}]}, {"test_system": "Trypanosoma cruzi", "experiment": "Antiparasitic activity against Trypanosoma cruzi strain CL Brener epimastigotes at 300 uM after 12 days by ELISA reader", "format": "functional", "conditions": "not given", "in_short": "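T. cruzi CL Brener epimastigotes were grown at 28 °C in LIT medium with 10% heat-inactivated FBS, […], streptomycin and penicillin. Cells were seeded at 5 × 10^6 cells/mL with compound (0.14–300 µM, DMSO ≤0.5% v/v final) for 12 days at 28 °C. Benznidazole served as positive control, with drug-free and parasite-free controls. Growth was read daily at 600 nm in three independent assays.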", "values": [{"smiles": "CC(=O)O[C@@H]1CC[C@@]2(C)[C@@H](C1)C[C@@H](O)[C@@H]1[C@@H]2CC[C@]2(C)[C@@H]([C@H](C)CCC(=O)O)CC[C@@H]12", "inhibition": "inactive"}, {"smiles": "C[C@H](CCC(=O)O)[C@H]1CC[C@H]2[C@@H]3[C@H](O)C[C@@H]4C[C@H](O)CC[C@]4(C)[C@H]3CC[C@]12C", "note": "[CHENODIOL]", "inhibition": "inactive"}, {"smiles": "CC(=O)O[C@@H]1CC[C@@]2(C)[C@H](CC[C@@H]3[C@@H]2C[C@H](O)[C@]2(C)[C@@H]([C@H](C)CCC(=O)O)CC[C@@H]32)C1", "inhibition": "inactive"}, {"smiles": "CC(=O)O[C@H]1C[C@H]2[C@@H](CC[C@@H]3C[C@H](O)CC[C@@]32C)[C@@H]2CC[C@H]([C@H](C)CCC(=O)O)[C@@]12C", "inhibition": "inactive"}, {"smiles": "CCOC(=O)CC[C@@H](C)[C@H]1CC[C@H]2[C@@H]3[C@H](O)C[C@@H]4C[C@H](O)CC[C@]4(C)[C@H]3CC[C@]12C", "inhibition": "inactive"}, {"smiles": "CCOC(=O)CC[C@@H](C)[C@H]1CC[C@H]2[C@@H]3CC[C@@H]4C[C@H](OC(C)=O)CC[C@]4(C)[C@H]3C[C@H](O)[C@]12C", "inhibition": "inactive"}, {"smiles": "CCOC(=O)CC[C@@H](C)[C@H]1CC[C@H]2[C@@H]3CC[C@@H]4C[C@H](O)CC[C@]4(C)[C@H]3C[C@H](O)[C@]12C", "inhibition": "inactive"}, {"smiles": "CCOC(=O)CC[C@@H](C)[C@H]1CC[C@H]2[C@@H]3CC[C@@H]4C[C@H](OC(C)=O)CC[C@]4(C)[C@H]3CC[C@]12C", "inhibition": "inactive"}]}]}
